Converted amounts (≈) assume the structure as drawn. The source made the active and inactive calls. The rule behind the calls is not given here.
Experiments:
Staphylococcus aureus [1] = assay: Noncompetitive inhibition of AgrC-I in AIP-1-induced Staphylococcus aureus RN6390B at 5 to 25 uM after 55 mins by kinetic study
Procedure, shortened: (§1)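 The reporter strain was S. aureus RN6390B (pRN6683) carrying agrP3::blaZ. It was grown overnight at 37 °C in CYGP with 5 μg/mL chloramphenicol, diluted 1/100, and grown to OD600 ≈ 0.4. Cells were exposed to AIP-1 (0.01 nM–10 μM) plus compound (0–100 μM) for 55 min at 37 °C, quenched with sodium azide, and read as β-lactamase activity by nitrocefin. Triplicates were run on ≥2 occasions, with IC50 fitted.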

Staphylococcus aureus [2] = assay: Antimicrobial activity against Staphylococcus aureus RN6390B assessed as growth inhibition after 18 hrs by spectrophotometry; format: functional
[3] = Inhibition of AIP-1-induced AgrC-I activation in Staphylococcus aureus RN6390B after 55 mins by beta-lactamase reporter assay
Procedure, shortened: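 agrP3::blaZ reporter strain RN6390B (pRN6683) grown overnight at 37 °C in CYGP with 5 μg/mL chloramphenicol, diluted 1/100, grown with shaking to OD600 ≈ 0.4. Incubated with AIP-1 (0.01 nM to 10 μM) plus compounds (0–100 μM) for 55 min at 37 °C; quenched with sodium azide; β-lactamase read with nitrocefin. Triplicate, ≥2 independent occasions; IC50 fitted.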

[4] = Iron-chelating activity at 50 uM by Chrome Azurol S […] assay; format: physicochemical
Procedure, shortened: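 Chrome azurol S (CAS) assay with compounds at 50 μM. Desferrioxamine (10 μM) served as positive control and MeCN as solvent control.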

Staphylococcus aureus [5] = assay: Antimicrobial activity against Staphylococcus aureus RN6390B assessed as growth inhibition up to 100 uM after 18 hrs by spectrophotometry; format: functional, organism-based
Procedure, shortened: (§2)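 Staphylococci were grown at 37 °C with shaking in LB, Mueller–Hinton or CYGP broth, with or without test compound. Growth curves were followed as OD600 over 18 h.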

Staphylococcus aureus [6] = assay: Inhibition of AIP-1-induced AgrC-I activation in Staphylococcus aureus RN6390B up to 100 uM after 55 mins by beta-lactamase reporter assay; procedure, shortened: as §1
Staphylococcus aureus [7] = assay: Antimicrobial activity against Staphylococcus aureus USA300 assessed as growth inhibition at 100 uM after 18 hrs by spectrophotometry; format: functional, organism-based; procedure, shortened: as §2
Staphylococcus aureus [8] = assay: Noncompetitive inhibition of AgrC-I in AIP-1-induced Staphylococcus aureus RN6390B assessed as reduction in maximum level of activation at 25 to 100 uM after 55 mins by kinetic study relative to control; procedure, shortened: as §1
Staphylococcus aureus [9] = assay: Inhibition of Staphylococcus aureus adherence to human nasal squamous epithelial cells at 10 uM after 1 hr; format: functional, organism-based; settings: Epithelial cell
Procedure, shortened: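 Desquamated human nasal squamous epithelial cells, untreated or compound-treated, were incubated with S. aureus. Bound bacteria were counted per 100 nasal cells, as the mean of three experiments run in duplicate.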

Staphylococcus aureus [10] = assay: Antimicrobial activity against Staphylococcus aureus Newman in NMRI mouse septic arthritis model; format: functional, organism-based
Procedure, shortened: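 Mice were given test agent at 10 mg/kg body weight or PBS (control) and then challenged with S. aureus. Arthritis frequency and arthritic index were scored over a 10 day period.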

Staphylococcus aureus [11] = assay: Noncompetitive inhibition of AgrC-I in AIP-1-induced Staphylococcus aureus RN6390B at 25 to 100 uM after 55 mins by kinetic study; procedure, shortened: as §1

| Compound | IC50 [3] [µM] | growth inhibition (GI) (Staphylococcus aureus [5]) | inhibition (Staphylococcus aureus [6]) | further results |
| --- | --- | --- | --- | --- |
| CCCCCCCCCCCC(=O)C1=C(O)COC1=O | 6 | – | – | inhibition (Staphylococcus aureus [1]): Active; MIC (Staphylococcus aureus [2]): 25 µM (≈ 7.06 µg/mL); Activity [4]: Not Active |
| O=C(CCCc1ccccc1)CC(=O)N[C@H]1CCOC1=O | – | inactive | inactive | – |
| CCCCCCCCC/C(O)=C1/C(=O)N[C@H](CCO)C1=O | 28 | inactive | – | – |
| CCCCCCC/C(O)=C1/C(=O)N[C@@H](CCO)C1=O | 42 | inactive | – | growth inhibition (GI) (Staphylococcus aureus [7]): inactive |
| CCCCC/C=C/CCC(=O)CC(=O)N[C@H]1CCOC1=O | – | inactive | inactive | – |
| CCCCCC/C=C\CCCC(=O)C1=C(O)COC1=O | 88 | inactive | – | – |
| CCCCCCCCC/C(O)=C1/C(=O)N[C@@H](CCO)C1=O | 42 | – | – | fold change (FC) (Staphylococcus aureus [8]): 10; inhibition (Staphylococcus aureus [9]): Active; Activity (Staphylococcus aureus [10]): inactive; MIC (Staphylococcus aureus [2]): 100 µM (≈ 29.7 µg/mL); Activity [4]: Active |
| CCCCCCCCCC(=O)CC(N)=O | – | inactive | inactive | – |
| CCCCCCCCCCC/C(O)=C1/C(=O)N[C@@H](CCO)C1=O | 13 | – | – | MIC (Staphylococcus aureus [2]): 25 µM (≈ 8.14 µg/mL) |
| CCCCCCCCCC(=O)CC(=O)C1=C(O)COC1=O | – | inactive | inactive | – |
| CCCCCCCCCC(=O)CC(=O)N[C@@H]1CCOC1=O | 37 | – | – | MIC (Staphylococcus aureus [2]): 100 µM (≈ 29.7 µg/mL) |
| CCCCCCCCC/C(O)=C1/C(=O)N[C@@H](C)C1=O | 20 | – | – | MIC (Staphylococcus aureus [2]): 100 µM (≈ 26.7 µg/mL) |
| CCCCCCCCNC(=O)CC(=O)N[C@H]1CCOC1=O | – | inactive | inactive | – |
| CCCCCCCCCCCCC/C(O)=C1/C(=O)N[C@@H](CCO)C1=O | 14 | – | – | MIC (Staphylococcus aureus [2]): 12.5 µM (≈ 4.42 µg/mL) |
| O=C1N[C@@H](CCO)C(=O)/C1=C(/O)CCCC1CCCCC1 | – | inactive | inactive | – |
| CC(C)CCCCCCC(=O)C1=C(O)COC1=O | – | inactive | inactive | – |
| CCCCCCCCCC(=O)CC(=O)Nc1nccs1 | – | inactive | inactive | – |
| CCCC(=O)CC(=O)C1=C(O)COC1=O | – | inactive | inactive | – |
| O=C(Cc1ccc([N+](=O)[O-])cc1)C1=C(O)COC1=O | – | inactive | inactive | – |
| CCCCCCCCCC(=O)CC(=O)O[C@H]1CCOC1=O | – | inactive | inactive | – |
| CCCCCCCCCC(=O)C1=C(O)COC1=O | 21 | – | – | MIC (Staphylococcus aureus [2]): 50 µM (≈ 12.7 µg/mL); Activity [4]: Not Active |

| Compound | IC50 [3] [µM] | growth inhibition (GI) (Staphylococcus aureus [5]) | inhibition (Staphylococcus aureus [6]) | further results |
| --- | --- | --- | --- | --- |
| CCCCCCCCCCCCCCCC(=O)C1=C(O)COC1=O | 13 | inactive | – | – |
| CCCCCC(=O)C1=C(O)COC1=O | – | inactive | – | Activity [4]: Not Active |
| O=C(Cc1ccc(Br)cc1)C1=C(O)COC1=O | – | inactive | inactive | – |
| CCCCCCCCCCCC(=O)N[C@H]1CCOC1=O | – | inactive | inactive | – |
| CCCCCCCCCC(O)CC(=O)N[C@H]1CCOC1=O (stereo not given in full) | – | inactive | inactive | – |
| CCCCCCCCCC(=O)CC(=O)N[C@H]1CCSC1=O | – | inactive | inactive | – |
| O=C(COc1ccc(Br)cc1)C1=C(O)COC1=O | – | inactive | inactive | – |
| CCCCC/C=C/CCC(=O)C1=C(O)COC1=O | 22 | – | – | MIC (Staphylococcus aureus [2]): 50 µM (≈ 12.6 µg/mL) |
| CCCCCCCCCC/C(O)=C1/C(=O)N[C@@H](CCO)C1=O | 10 | – | – | MIC (Staphylococcus aureus [2]): 50 µM (≈ 15.6 µg/mL) |
| CCCCCCCCCC(=O)CC(=O)N[C@@H](CCO)C(=O)O | – | inactive | inactive | – |
| CCCCCCCCCC(=O)CC(=O)N[C@H]1CCC(=O)NC1=O | – | inactive | inactive | – |
| CCCCCCCCCC(=O)CC(=O)N[C@H]1CCNC1=O | – | inactive | inactive | – |
| CCCCCCCCOC(=O)CC(=O)N[C@H]1CCOC1=O | – | inactive | inactive | – |
| CCC/C(O)=C1/C(=O)N[C@@H](CCO)C1=O | – | inactive | inactive | – |
| CCCCCCCCC/C(O)=C1\C(=O)CNC1=O | 30 | – | – | MIC (Staphylococcus aureus [2]): 100 µM (≈ 25.3 µg/mL) |
| CCCCCCCCCC(=O)CC(=O)N[C@H]1CCOC1=O | 22 | – | – | inhibition (Staphylococcus aureus [11]): Active |
| CCCCCCCCN(C)C(=O)CC(=O)N[C@H]1CCOC1=O | – | inactive | inactive | – |
| CCCCCCCCCC(=O)CC(=O)N[C@H]1CC(=O)NC1=O | – | inactive | inactive | – |
| O=C(CCCC1CCCCC1)CC(=O)N[C@H]1CCOC1=O | – | inactive | inactive | – |
| O=C1N[C@@H](CCO)C(=O)/C1=C(/O)Cc1ccc([N+](=O)[O-])cc1 | – | inactive | inactive | – |

From ChEMBL document CHEMBL3232797, “Targeting Staphylococcus aureus quorum sensing with nonpeptidic small molecule inhibitors” (J Med Chem, 2014)
